Reference: ChEMBL document CHEMBL4689842, “EUbOPEN Chemogenomics Library wave 1” (2021)

System: U2OS
Test: Multiplex assay against U2OS
Format: toxicity, cell-based
Details: human
Outline: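 Phenotypes for tubulin, mitochondrial mass and membrane permeability are expressed as per cents of healthy-nucleus cells. Cells were stained live at seeding with Hoechst33342, BioTracker Green Microtubule Cytoskeleton Dye, MitoTracker Red and Annexin V Alexa Fluor 680, then imaged after compound addition on a CQ1 microscope at 37°C and 5% CO2. Machine-learning gating in CellPathfinder separated Hoechst high-intensity objects from normal cells, divided normal cells by nuclear state (healthy, pyknosed, fragmented) and divided pyknosed cells into mitotic or apoptotic.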

[1] = 12 h, 1 µM, compound concentration 1 uM, replicate 1
[2] = 12 h, 1 µM, compound concentration 1 uM, replicate 2
[3] = 12 h, 10 µM, compound concentration 10 uM, replicate 1
[4] = 12 h, 10 µM, compound concentration 10 uM, replicate 2
[5] = 24 h, 1 µM, compound concentration 1 uM, replicate 1
[6] = 24 h, 1 µM, compound concentration 1 uM, replicate 2
[7] = 24 h, 10 µM, compound concentration 10 uM, replicate 1
[8] = 24 h, 10 µM, compound concentration 10 uM, replicate 2
[9] = 48 h, 1 µM, compound concentration 1 uM, replicate 1
[10] = 48 h, 1 µM, compound concentration 1 uM, replicate 2
[11] = 48 h, 10 µM, compound concentration 10 uM, replicate 1
[12] = 48 h, 10 µM, compound concentration 10 uM, replicate 2

SMILES: CN(C)C(=O)C(CCN1CCC(O)(c2ccc(Cl)cc2)CC1)(c1ccccc1)c1ccccc1.Cl [LOPERAMIDE HYDROCHLORIDE]
- Population Apoptotic (%) [1]: 37%
- Population Fragmented Nuclei (%) [1]: 11%
- Population Healthy Nuclei (%) [1]: 69%
- Population Hoechst High Intensity Objects (%) [1]: 4%
- Population Membrane Permeable-Phenotype (%) [1]: 5%
- Population Mitochondria Different-Phenotype (%) [1]: 82%
- Population Mitotic Cells (%) [1]: 62%
- Population Normal (%) [1]: 95%
- Population Pyknosed Nuclei (%) [1]: 19%
- Population Tubulin-Different-Phenotype (%) [1]: 87%
- Total Cell Count [1]: 181
- Population Apoptotic (%) [2]: 25%
- Population Fragmented Nuclei (%) [2]: 5%
- Population Healthy Nuclei (%) [2]: 88%
- Population Hoechst High Intensity Objects (%) [2]: 7%
- Population Membrane Permeable-Phenotype (%) [2]: 11%
- Population Mitochondria Different-Phenotype (%) [2]: 90%
- Population Mitotic Cells (%) [2]: 75%
- Population Normal (%) [2]: 92%
- Population Pyknosed Nuclei (%) [2]: 6%
- Population Tubulin-Different-Phenotype (%) [2]: 65%
- Total Cell Count [2]: 55
- Population Apoptotic (%) [3]: 66%
- Population Fragmented Nuclei (%) [3]: 16%
- Population Healthy Nuclei (%) [3]: 42%
- Population Hoechst High Intensity Objects (%) [3]: 5%
- Population Membrane Permeable-Phenotype (%) [3]: 77%
- Population Mitotic Cells (%) [3]: 33%
- Population Normal (%) [3]: 95%
- Population Pyknosed Nuclei (%) [3]: 40%
- Total Cell Count [3]: 129
- Population Apoptotic (%) [4]: 82%
- Population Fragmented Nuclei (%) [4]: 8%
- Population Healthy Nuclei (%) [4]: 48%
- Population Hoechst High Intensity Objects (%) [4]: 6%
- Population Membrane Permeable-Phenotype (%) [4]: 94%
- Population Mitochondria Different-Phenotype (%) [4]: 100%
- Population Mitotic Cells (%) [4]: 17%
- Population Normal (%) [4]: 93%
- Population Pyknosed Nuclei (%) [4]: 43%
- Population Tubulin-Different-Phenotype (%) [4]: 100%
- Total Cell Count [4]: 64
- Population Apoptotic (%) [5]: 60%
- Population Fragmented Nuclei (%) [5]: 10%
- Population Healthy Nuclei (%) [5]: 74%
- Population Hoechst High Intensity Objects (%) [5]: 5%
- Population Membrane Permeable-Phenotype (%) [5]: 6%
- Population Mitochondria Different-Phenotype (%) [5]: 84%
- Population Mitotic Cells (%) [5]: 40%
- Population Normal (%) [5]: 94%
- Population Pyknosed Nuclei (%) [5]: 14%
- Population Tubulin-Different-Phenotype (%) [5]: 75%
- Total Cell Count [5]: 222
- Population Apoptotic (%) [6]: 53%
- Population Fragmented Nuclei (%) [6]: 5%
- Population Healthy Nuclei (%) [6]: 71%
- Population Hoechst High Intensity Objects (%) [6]: 4%
- Population Membrane Permeable-Phenotype (%) [6]: 16%
- Population Mitochondria Different-Phenotype (%) [6]: 89%
- Population Mitotic Cells (%) [6]: 46%
- Population Normal (%) [6]: 95%
- Population Pyknosed Nuclei (%) [6]: 22%
- Population Tubulin-Different-Phenotype (%) [6]: 62%
- Total Cell Count [6]: 68
- Population Apoptotic (%) [7]: 92%
- Population Fragmented Nuclei (%) [7]: 23%
- Population Healthy Nuclei (%) [7]: 18%
- Population Hoechst High Intensity Objects (%) [7]: 4%
- Population Membrane Permeable-Phenotype (%) [7]: 92%
- Population Mitochondria Different-Phenotype (%) [7]: 100%
- Population Mitotic Cells (%) [7]: 7%
- Population Normal (%) [7]: 95%
- Population Pyknosed Nuclei (%) [7]: 57%
- Population Tubulin-Different-Phenotype (%) [7]: 100%
- Total Cell Count [7]: 146
- Population Apoptotic (%) [8]: 98%
- Population Fragmented Nuclei (%) [8]: 10%
- Population Healthy Nuclei (%) [8]: 26%
- Population Hoechst High Intensity Objects (%) [8]: 10%
- Population Membrane Permeable-Phenotype (%) [8]: 86%
- Population Mitochondria Different-Phenotype (%) [8]: 95%
- Population Mitotic Cells (%) [8]: 1%
- Population Normal (%) [8]: 89%
- Population Pyknosed Nuclei (%) [8]: 62%
- Population Tubulin-Different-Phenotype (%) [8]: 95%
- Total Cell Count [8]: 70
- Population Apoptotic (%) [9]: 60%
- Population Fragmented Nuclei (%) [9]: 6%
- Population Healthy Nuclei (%) [9]: 78%
- Population Hoechst High Intensity Objects (%) [9]: 6%
- Population Mitochondria Different-Phenotype (%) [9]: 72%
- Population Mitotic Cells (%) [9]: 40%
- Population Normal (%) [9]: 93%
- Population Pyknosed Nuclei (%) [9]: 15%
- Population Tubulin-Different-Phenotype (%) [9]: 59%
- Total Cell Count [9]: 345
- Population Apoptotic (%) [10]: 61%
- Population Fragmented Nuclei (%) [10]: 7%
- Population Healthy Nuclei (%) [10]: 68%
- Population Hoechst High Intensity Objects (%) [10]: 3%
- Population Membrane Permeable-Phenotype (%) [10]: 8%
- Population Mitochondria Different-Phenotype (%) [10]: 65%
- Population Mitotic Cells (%) [10]: 38%
- Population Normal (%) [10]: 96%
- Population Pyknosed Nuclei (%) [10]: 23%
- Population Tubulin-Different-Phenotype (%) [10]: 47%
- Total Cell Count [10]: 118
- Population Apoptotic (%) [11]: 98%
- Population Fragmented Nuclei (%) [11]: 33%
- Population Healthy Nuclei (%) [11]: 5%
- Population Hoechst High Intensity Objects (%) [11]: 9%
- Population Membrane Permeable-Phenotype (%) [11]: 100%
- Population Mitochondria Different-Phenotype (%) [11]: 100%
- Population Mitotic Cells (%) [11]: 1%
- Population Normal (%) [11]: 90%
- Population Pyknosed Nuclei (%) [11]: 61%
- Population Tubulin-Different-Phenotype (%) [11]: 100%
- Total Cell Count [11]: 177
- Population Apoptotic (%) [12]: 100%
- Population Fragmented Nuclei (%) [12]: 21%
- Population Healthy Nuclei (%) [12]: 30%
- Population Hoechst High Intensity Objects (%) [12]: 21%
- Population Membrane Permeable-Phenotype (%) [12]: 95%
- Population Mitotic Cells (%) [12]: 0%
- Population Normal (%) [12]: 78%
- Population Pyknosed Nuclei (%) [12]: 48%
- Total Cell Count [12]: 92
